# NPY-Y2 PAM-ag: potentiates or activates human NPY-Y2 receptor; cells expressing NPY-Y2, potentiator/agonist read-out; AID 1359; hit rate 0.45% among 220,000; P49146; activation, % at 3.6 µM; in the data active = activation above about 27%;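 also: cells stimulated with NPY near EC25 plus isoproterenol at EC100; 0% = vehicle plus submaximal agonist and 100% = vehicle plus saturating agonist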
# NPY Y2 blocker: antagonists of human neuropeptide Y receptor Y2. NPY-Y2 expressing cells, antagonist mode. hit rate 0.99% among 140,000. inhibition, % at 2.7 µM. P49146;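 also: 0% = vehicle with agonist challenge and 100% = reference antagonist with challenge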
# NPY1 pot ag: human NPY-Y1 potentiation or agonism, primary screen. AID 1304. hit rate 0.37% among 220,000. NPY-Y1 expressing cells, potentiator/agonist activation. activation, % at 3.6 µM. P25929; in the data active = activation above about 33%, passing the limit was not always enough;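 also: cells stimulated with NPY at EC10 then isoproterenol at EC100; 0% = low agonist plus stimulus and 100% = saturating agonist plus stimulus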
# Target sequence (P25929 whole entry, looked up): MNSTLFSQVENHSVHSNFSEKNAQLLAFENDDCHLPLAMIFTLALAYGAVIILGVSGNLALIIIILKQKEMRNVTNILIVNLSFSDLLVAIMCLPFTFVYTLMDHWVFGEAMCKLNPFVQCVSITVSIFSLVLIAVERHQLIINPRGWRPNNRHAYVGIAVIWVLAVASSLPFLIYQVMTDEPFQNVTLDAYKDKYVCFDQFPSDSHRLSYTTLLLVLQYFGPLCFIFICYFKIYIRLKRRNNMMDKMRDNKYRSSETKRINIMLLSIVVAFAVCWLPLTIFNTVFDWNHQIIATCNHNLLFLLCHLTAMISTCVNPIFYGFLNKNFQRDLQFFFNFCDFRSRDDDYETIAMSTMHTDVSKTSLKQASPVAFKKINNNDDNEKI
# NPY Y1 blocker: antagonists of human neuropeptide Y receptor Y1. HEK293-CNG Y1 cells, membrane potential fluorescence; NPY at EC95, then isoproterenol. inhibition, % at 3.6 µM. hit rate 1% among 200,000. AID 1040;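 active = inhibition above the campaign mean inhibition of all tested compounds plus 3 SD, cut at about 20% in these data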;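 also: 0% = DMSO wells given NPY plus isoproterenol and 100% = isoproterenol alone without NPY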
#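 Assay system: HEK293 Y1/CNG channel cell line; Doses: single compound dose of 3.6 µM, 0.4% DMSO; Timing: dye 3 h, compound 60 min room temperature, stimulation 45 min; Technique: Membrane-potential fluorescent dye readout; Measure: % inhibition of NPY effect.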
# NPY-Y1 ant conf: confirmation of human neuropeptide Y receptor Y1 antagonists; HEK293-CNG NPY-Y1, membrane potential fluorescence, cAMP; NPY challenge against isoproterenol-raised cAMP; shares compounds with NPY Y1 blocker; inhibition, % at 3.6 µM; hit rate 21% among 1,200; in the data active = inhibition above about 20%;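 also: 0% = vehicle with agonist plus stimulus and 100% = stimulus alone without agonist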
# NPY2 antag ctr: human NPY-Y2 antagonism in NPY-Y1 counter-screen; shares compounds with NPY Y1 blocker; HEK293 NPY-Y2 CNG membrane potential fluorescence; cells given NPY, then isoproterenol; inhibition, % at 3.6 µM; hit rate 28% among 1,200;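 also: 0% = DMSO with agonist challenge and 100% = reference antagonist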
# * hit, by the source's call; / = no result shown. The list is not random: actives were taken first. Their share in the collection is about 1.8%. Rule as the data show it, unless noted: active = inhibition above about 17%; inactive = the rest.
SMILES,NPY-Y2 PAM-ag,NPY Y2 blocker,NPY1 pot ag,NPY Y1 blocker,NPY-Y1 ant conf,NPY2 antag ctr
O=C(CSc1ccc(Cl)cc1)N1CCN(c2ncc(C(F)(F)F)cc2Cl)CC1,-23.0,9.5,-3.9,23.8*,5.1,13.4
CCNc1nc2cccnc2s1,-0.1,/,15.8,/,/,/
COc1ccc(N2C(=O)C3CCCCC3C2=O)cc1NC(=O)c1ccccc1 (stereo unspecified),-16.3,/,-3.4,3.7,/,/
COc1ccccc1-c1cc(C(F)(F)F)nc(S(=O)(=O)CCCC(=O)N2CCCCC2C)n1 (stereo unspecified),-15.2,-0.5,-68.2,24.9*,14.2,44.5*
Cn1c(=O)oc2cc(S(=O)(=O)N3CCC(C(=O)NCCc4ccccc4)CC3)ccc21,7.9,/,2.6,/,/,/
Cc1ccc(C(=O)N2c3ccccc3N(Cc3ccccc3)C(=O)C2(C)C)cc1,34.8,10.0,-40.0,30.3*,13.4,6.7
Clc1ccc(-c2nc3ccccn3c2CN2CCOCC2)cc1,-1.9,7.2,-40.5,7.0,/,/
Cc1cc(C(=O)OCC(=O)Nc2cc(S(=O)(=O)N(C)C)ccc2C)c(C)o1,-8.4,/,-12.7,7.2,/,/
CCOC(=O)c1c(NC(C)=O)sc2c(OCC(O)CN(CC)CC)c(Br)ccc12 (stereo unspecified),-81.8,/,-181.2,79.6*,104.0*,117.0*
CCN(CC)CCn1c(=N)n(CC(O)COc2cccc(C)c2)c2ccccc21 (stereo unspecified),-28.3,/,-47.7,55.5*,43.6*,41.5*
CCOc1ccc(NS(=O)(=O)c2ccc3c(c2)CCN3C(=O)C2CCC2)cc1,-9.3,6.9,-27.8,9.1,/,/
CCOC(=O)c1ccccc1NC(=O)c1ccccc1SC,-18.4,3.0,-46.3,24.0*,7.2,4.3
CC1CC(C)C[N+](=C2C=C(N3CCCC3)CC(C)(C)C2)C1 (stereo unspecified),15.4,/,-10.2,42.1*,30.7*,12.8
COc1cccc(C2=NOC(C(=O)NCc3ccc(F)cc3)C2)c1 (stereo unspecified),-46.8,13.2,-54.8,23.5*,14.6,23.8*
COc1cccc(C(=O)Nc2ccc(C)cc2)c1,7.8,3.6,-14.1,-8.9,/,/
O=Nc1c(-c2cccc([N+](=O)[O-])c2)nc2ncccn12,7.7,/,19.9,/,/,/
CCCCCCC(=O)Nc1nc(C)c(-c2csc(Nc3ccc(Cl)cc3)n2)s1,-9.0,5.3,9.6,24.9*,15.0,3.8
Cc1ccccc1-c1nc(CN2CCC(C(=O)NCCCN3CC(C)CC(C)C3)CC2)c(C)o1 (stereo unspecified),-21.3,15.3,-77.8,23.4*,15.3,23.7*
CCn1cc(C(=O)OCC(=O)OC2CC(C)CCC2C(C)C)c(=O)c2ccc(C)nc21 (stereo unspecified),-1.1,3.6,-22.2,20.8*,11.0,8.2
OCCC1CN(Cc2ccccn2)CCN1C1CCCC1 (stereo unspecified),-16.9,/,13.6,-3.4,/,/
N#CCNc1ccc([N+](=O)[O-])cc1C#N,-14.1,/,13.8,/,/,/
CCOc1nc(-c2ccc(Cl)cc2Cl)ccc1C#N,-12.9,12.9,-19.0,36.1*,16.2,10.6
Cc1cc(C)nc(N2CCC(C(=O)NNC(=O)Cc3ccccc3)CC2)n1,-12.2,/,-5.0,/,/,/
COc1ccc2[nH]cc(CC(=O)O)c2c1,1.3,1.2,-6.2,1.7,/,/
CCCCn1c(SCC(=O)NC(C)CC)nc2ccc(N3CCOCC3)cc2c1=O (stereo unspecified),8.5,1.8,4.9,23.3*,-1.1,2.7
SMILES,NPY-Y2 PAM-ag,NPY Y2 blocker,NPY1 pot ag,NPY Y1 blocker,NPY-Y1 ant conf,NPY2 antag ctr
CC(C)N(CCNCC(O)COc1ccc(C(C)(C)c2ccccc2)cc1)C(C)C (stereo unspecified),-6.2,/,-22.2,24.8*,14.0,26.4*
NC(=O)c1cccc(C(N)=O)n1,-4.1,/,-7.3,-4.6,/,/
CN1C=CC=C/C1=C1\SC(=S)N(N)C1=O,-2.6,/,-4.0,0.7,/,/
Cn1c(=O)c(C(=O)CN2CC(=O)Nc3ccccc32)c(N)n(Cc2ccccc2)c1=O,5.4,/,20.8,-0.4,/,/
O=C(O)CCSc1nc2ccccc2s1,-29.9,10.3,-36.1,26.9*,7.6,6.2
CC(=O)N1CC2(NC(=O)c3ccccc3N2)c2ccccc21 (stereo unspecified),-0.3,/,-0.4,7.8,/,/
CC(C)(C)c1ccc(CSc2nnc(-c3ccccn3)n2Cc2ccco2)cc1,-15.8,16.1,-16.4,21.1*,6.7,12.9
COc1ccccc1OCC(=O)Nc1cccc(-c2nc3ccccc3o2)c1,-26.6,13.8,-67.0,20.2*,15.8,10.4
C/C(=N\Nc1ccc([N+](=O)[O-])cc1)c1ccc(N)cc1,-11.5,-3.2,7.9,0.4,/,/
Cc1ccccc1NC(=S)NC(=O)c1cc(-c2ccccc2)nc2ccccc12,-83.0,12.0,-90.0,21.3*,27.8*,37.9*
Cc1nc(N2CCCCC2)c2c(C)c(C(=O)Nc3ccccc3C(F)(F)F)sc2n1,-37.2,/,-47.5,26.9*,22.3*,14.7
Cc1ccc(NC(=O)c2cc(-c3ccccc3)nn2-c2ccccc2)cc1,15.9,1.7,32.6,1.6,/,/
CSCCC(NS(=O)(=O)c1ccc2c(c1)oc(=O)n2C)C(=O)NCc1cccs1 (stereo unspecified),10.3,/,12.9,/,/,/
COc1cccc(N=Nc2c(N)[nH]n3c(=O)c4c(nc23)CCCC4)c1,-8.8,/,-5.1,-1.9,/,/
CCCc1cc(-c2[nH]ncc2-c2ccc3c(c2)OCCCO3)c(O)cc1OC,-9.0,2.2,22.5,1.1,/,/
COc1cccc(-c2cc(C(=O)N3CCN(C(c4ccccc4)c4ccccc4)CC3)no2)c1,-6.3,6.8,-31.1,23.6*,6.5,7.6
O=C1/C(=C\c2ccc(Br)o2)Cc2ccccc21,13.8,13.0,-21.6,25.0*,15.5,7.5
CCOC(=O)N/N=C1\CCS(=O)(=O)c2ccc(Cl)cc21,1.1,/,5.3,/,/,/
COCCNc1nc(SCc2ccccc2)nc2sc3c(c12)CCC3,-19.0,0.0,-20.9,26.5*,20.7*,22.4*
CC(C)N1C(=S)N(Cc2ccco2)C(=O)C1CC(=O)Nc1ccccc1 (stereo unspecified),4.1,/,7.0,74.2*,-0.7,-1.3
Nc1ccccc1C(=O)NNc1ncc(C(F)(F)F)cc1Cl,-28.4,5.2,-79.7,21.5*,5.4,7.7
O=C(C[n+]1cc(-c2ccccc2)n2c1CCCCC2)c1ccc(Br)cc1,-8.6,/,-8.9,41.9*,21.8*,19.0*
O=c1c2c(nc3n1CCS3)c1cc(F)ccc1n2Cc1cc(=O)n2cc(Cl)ccc2n1,9.3,/,4.8,/,/,/
COc1ccc(-c2csc(N(CCc3ccccc3)C(=O)COc3ccccc3)n2)cc1,-13.9,1.2,-1.5,32.0*,11.4,15.6
Cc1cc(N2CCN(c3ccc(F)cc3)CC2)nc(-c2ccccc2)n1,-6.4,3.3,-42.4,20.7*,3.4,5.8

# Screening data: PubChem, The Scripps Research Institute Molecular Screening Center
